Measurements published in ChEMBL document CHEMBL5620363, “HIV-1 protease inhibitors with a P1 phosphonate modification maintain potency against drug-resistant variants by increased interactions with flap residues” (Eur J Med Chem, 2023).

Tests used:
[1] = target: Protease (Human immunodeficiency virus 1, UniProt Q9YQ12, I84V); assay: (§1) Binding affinity to drug-resistant HIV-1 protease I84V mutant expressed in Escherichia coli TAP-106 cells assessed as inhibition constant using a EDANS/DABCYL FRET-peptide substrate preincubated for 1 hr followed by substrate addition measured after 1 hr by fluorogenic assay
Sequence of Protease (Human immunodeficiency virus 1, UniProt Q9YQ12, I84V) (Q9YQ12 entry or part of it I84V): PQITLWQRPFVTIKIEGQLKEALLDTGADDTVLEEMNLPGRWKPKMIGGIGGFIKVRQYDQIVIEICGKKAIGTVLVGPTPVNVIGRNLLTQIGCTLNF

[2] = target: Protease (Human immunodeficiency virus 1, UniProt Q9YQ12, A71V/I50V); assay: Binding affinity to drug-resistant HIV-1 protease I50V/A71V mutant expressed in Escherichia coli TAP-106 cells assessed as inhibition constant using a EDANS/DABCYL FRET-peptide substrate preincubated for 1 hr followed by substrate addition measured after 1 hr by fluorogenic assay
Sequence of Protease (Human immunodeficiency virus 1, UniProt Q9YQ12, A71V/I50V) (Q9YQ12 entry or part of it A71V/I50V): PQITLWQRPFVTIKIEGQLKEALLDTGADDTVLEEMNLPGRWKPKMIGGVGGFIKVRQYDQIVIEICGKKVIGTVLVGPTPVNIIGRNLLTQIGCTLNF

[3] = as §1, with “I13V/G16E/V32I/L33F/K45I/M46I/V82F/I84V” for “I84V”; set-up: species or system Human immunodeficiency virus 1
[4] = as §1, with “I13V/G16E/V32I/L33F/K45I/M46I/V82F/I84V/A71V/L76V” for “I84V”; set-up: species or system Human immunodeficiency virus 1
[5] = as §1, with “I13V/G16E/V32I/L33F/K45I/M46I/V82F/I84V/A71V/L76V/I54L” for “I84V”; set-up: species or system Human immunodeficiency virus 1
[6] = test system: Human immunodeficiency virus 1; assay: Antiviral activity against wild-type HIV-1 NL4-3 infected in human TZM-bl cells using virus particles harvested from 18 hrs drug-treated HEK293T cells harboring viral transfection assessed as reduction in viral infection measured after 48 hrs in TZM-bl cells by luciferase based assay; format: functional, organism-based; settings: Human immunodeficiency virus 1, NL4-3, TZM-bl
[7] = test system: HEK-293T; assay: (§2) Cytotoxicity against HEK293T cells incubated for 48 hrs by absorbance based assay; format: toxicity, cell-based; settings: human, hek-293t, 48 h
[8] = test system: TZM; assay: Cytotoxicity against human TZM-bl cells incubated for 48 hrs by absorbance based assay; format: toxicity, cell-based
[9] = in vitro; settings: human
[10] = test system: Human immunodeficiency virus 1; assay: (§3) Antiviral activity against wild-type HIV-1 NL4-3 infected in human TZM-bl cells using virus particles harvested from 24 hrs drug-treated human CEM cells infected with virus assessed as reduction in viral infection measured after 48 hrs in TZM-bl cells by Firefly luciferase based assay; format: functional, organism-based; settings: Human immunodeficiency virus 1, NL4-3, TZM-bl
How it was run: (§4)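 Virus stocks grown by infecting 3 × 10^6 CEM cells with virus at 37 °C for 2–3 h, then RPMI with medium changes every 48 h until CPE. Infected CEM cells plated onto five-fold serial inhibitor dilutions in RPMI (top 100 μM).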

[11] = test system: Human immunodeficiency virus 1; assay: Antiviral activity against drug-resistant HIV-1 harboring protease L10I/V11I/I13V/K14R/A22V/E35D/M36I/N37D/G48M/F53L/I54V/I62V/L63P/A71V/T74S/V82A/I84V/T91S/Q92K mutant infected in human TZM-bl cells using virus particles harvested from 24 hrs drug-treated human CEM cells infected with virus assessed as reduction in viral infection measured after 48 hrs in TZM-bl cells by Firefly luciferase based …; format: functional, organism-based; settings: Human immunodeficiency virus 1, TZM-bl
[12] = test system: Human immunodeficiency virus 1; assay: as §3, with “drug-resistant” for “wild-type”, “harboring RT mutation/protease I13V/G16E/V32I/L33F/K45I/M46I/A71V/L76V/V82F/I84V mutant” for “NL4-3”; format: functional, organism-based; settings: Human immunodeficiency virus 1, TZM-bl; how it was run: as §4
[13] = test system: Human immunodeficiency virus 1; assay: as §3, with “drug-resistant” for “wild-type”, “harboring protease L10F/V11I/I13V/V32I/L33F/K43T/M46L/I54L/A71V/V82I/I84V/L89M/T91S/Q92R mutant” for “NL4-3”; format: functional, organism-based; settings: Human immunodeficiency virus 1, TZM-bl; how it was run: as §4
[14] = test system: Human immunodeficiency virus 1; assay: as §3, with “drug-resistant” for “wild-type”, “harboring protease L10F/I15V/M46I/I47V/I50V/F53L/A71V/V82I/I84V/L89T mutant” for “NL4-3”; format: functional, organism-based; settings: Human immunodeficiency virus 1, TZM-bl; how it was run: as §4
[15] = test system: Human immunodeficiency virus 1; assay: as §3, with “drug-resistant” for “wild-type”, “harboring protease L10F/I13V/L33F/K45R/M46I/I47V/I50V/F53L/I54L/I66F/A71V/T74A/L76S/V82I mutant” for “NL4-3”; format: functional, organism-based; settings: Human immunodeficiency virus 1, TZM-bl; how it was run: as §4
[16] = test system: Human immunodeficiency virus 1; assay: (§5) Antiviral activity against DRV-resistant HIV-1 infected in human TZM-bl cells using virus particles harvested from 24 hrs drug-treated human CEM cells infected with virus assessed as reduction in viral infection measured after 48 hrs in TZM-bl cells by Firefly luciferase based assay; format: functional, organism-based; settings: Human immunodeficiency virus 1, TZM-bl; how it was run: as §4
[17] = as §2; format: toxicity, cell-based, HEK-293T; settings: human, HEK293T cells
[18] = test system: Human immunodeficiency virus 1; assay: as §5, with “drug-resistant” for “DRV-resistant”, “HIV-1 harboring Gag mutation/protease I13V/G16E/V32I/L33F/K45I/M46I/A71V/L76V/V82F/I84V mutant” for “HIV-1”; format: functional, organism-based; settings: Human immunodeficiency virus 1, TZM-bl; how it was run: as §4

SMILES	Ki [1] [nM]	Ki [2] [nM]	Ki [3] [nM]	Ki [4] [nM]	Ki [5] [nM]	EC50 [6] [nM]	CC50 [7] [nM]	CC50 [8] [nM]	selectivity ratio [9]	EC50 [10] [nM]	EC50 [11] [nM]	EC50 [12] [nM]	EC50 [13] [nM]	EC50 [14] [nM]	EC50 [15] [nM]	EC50 [16] [nM]	CC50 at 48 h [17] [nM]	EC50 [18] [nM]
CCOP(=O)(COc1ccc(C[C@H](NC(=O)O[C@H]2CO[C@H]3OCC[C@H]32)[C@H](O)CN(CC(C)C)S(=O)(=O)c2ccc(OC)cc2)cc1)OCC	< 0.005	< 0.005	0.56	2.1	3.6	11.8	50000	> 100000	4.24									
CC(C)CN(C[C@@H](O)[C@H](Cc1ccccc1)NC(=O)O[C@H]1CO[C@H]2OCC[C@H]21)S(=O)(=O)c1ccc(N)cc1						7.73				8	56	1460	15800	1870	12900	> 100000		
CCOP(=O)(COc1ccc(C[C@H](NC(=O)O[C@H]2CO[C@H]3OCC[C@H]32)[C@H](O)CN(CC(CC)CC)S(=O)(=O)c2ccc3ncsc3c2)cc1)OCC	< 0.005	< 0.005	0.25	0.24	3.2	10.7	22000	43000	2.06									
CCOP(=O)(COc1ccc(C[C@H](NC(=O)O[C@H]2CO[C@H]3OCC[C@H]32)[C@H](O)CN(C[C@@H](C)CC)S(=O)(=O)c2ccc(N)cc2)cc1)OCC	< 0.005	< 0.005	13.3	146	259	22.9	92000	> 100000	4.02									
CCOP(=O)(COc1ccc(C[C@H](NC(=O)O[C@H]2CO[C@H]3OCC[C@H]32)[C@H](O)CN(CC(CC)CC)S(=O)(=O)c2ccc3c(c2)OCO3)cc1)OCC	< 0.005	< 0.005	0.37	1.6	6.9	3.11	21000	> 100000		3	< 10							
CCC(CC)CN(C[C@@H](O)[C@H](Cc1ccccc1)NC(=O)O[C@H]1CO[C@H]2OCC[C@H]21)S(=O)(=O)c1ccc2c(c1)OCO2										6			5770	6440	> 100000	780		
CCOP(=O)(COc1ccc(C[C@H](NC(=O)O[C@H]2CO[C@H]3OCC[C@H]32)[C@H](O)CN(CC(C)C)S(=O)(=O)c2ccc3ncsc3c2)cc1)OCC	< 0.005	< 0.005	0.93	1.9	15	10.4	45000	> 100000	4.33									
CCOP(=O)(COc1ccc(C[C@H](NC(=O)O[C@H]2CO[C@H]3OCC[C@H]32)[C@H](O)CN(C[C@@H](C)CC)S(=O)(=O)c2ccc(CO)cc2)cc1)OCC	< 0.005	< 0.005	4.98	52.9	103	27.3			> 3.66								> 100000	
CCOP(=O)(COc1ccc(C[C@H](NC(=O)O[C@H]2CO[C@H]3OCC[C@H]32)[C@H](O)CN(C[C@@H](C)CC)S(=O)(=O)c2ccc3ncsc3c2)cc1)OCC	< 0.005	< 0.005	1.8	1.2	9.03	9.93	23000	53000	2.32									
CCOP(=O)(COc1ccc(C[C@H](NC(=O)O[C@H]2CO[C@H]3OCC[C@H]32)[C@H](O)CN(C[C@@H](C)CC)S(=O)(=O)c2ccc(OC)cc2)cc1)OCC	< 0.005	< 0.005	0.78	3.7	10.5	9.56	33000	78000	3.45									
CCOP(=O)(COc1ccc(C[C@H](NC(=O)O[C@H]2CO[C@H]3OCC[C@H]32)[C@H](O)CN(CC(CC)CC)S(=O)(=O)c2ccc(CO)cc2)cc1)OCC	< 0.005	< 0.005	2.2	32.1	81.2	17	69000	> 100000	4.06									
CCOP(=O)(COc1ccc(C[C@H](NC(=O)O[C@H]2CO[C@H]3OCC[C@H]32)[C@H](O)CN(CC(CC)CC)S(=O)(=O)c2ccc(N)cc2)cc1)OCC	< 0.005	< 0.005	4.71	51.6	106	16	44000	96000	2.75									
CCOP(=O)(COc1ccc(C[C@H](NC(=O)O[C@H]2CO[C@H]3OCC[C@H]32)[C@H](O)CN(CC(CC)CC)S(=O)(=O)c2ccc(OC)cc2)cc1)OCC	< 0.005	< 0.005	0.77	1.26	2.2	5.15	22000	59000		5	< 10	85						38
CCOP(=O)(COc1ccc(C[C@H](NC(=O)O[C@H]2CO[C@H]3OCC[C@H]32)[C@H](O)CN(C[C@@H](C)CC)S(=O)(=O)c2ccc3c(c2)OCO3)cc1)OCC	< 0.005	< 0.005					31000	> 100000										
CCOP(=O)(COc1ccc(C[C@H](NC(=O)O[C@H]2CO[C@H]3OCC[C@H]32)[C@H](O)CN(CC(C)C)S(=O)(=O)c2ccc3c(c2)OCO3)cc1)OCC	< 0.005	< 0.005	2.2	4.5	63.5	5.67	68000	> 100000	12									
